What was measured:
[1] = system: Hepatitis C virus; test: Inhibition of HCV RNA replication in 2209-23 cells transfected with bicistronic HCV replicon; format: functional, Hepacivirus hominis
In short: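 Huh-7-derived 2209-23 cells stably carry a bicistronic genotype 1b HCV replicon with a renilla luciferase reporter. Replication is read as luciferase signal. EC50 is the concentration that reduces HCV replication by 50%.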

[2] = Cytotoxicity against in 2209-23 cells by WST assay; format: cell-based; settings: human
In short: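 Cell viability read by WST assay in 2209-23 replicon cells (Huh-7 derived, stably carrying a genotype 1b bicistronic HCV replicon). CC50 is the concentration that reduces cell viability by 50%.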

[3] = Inhibition of HCV NS5B570-Con1 RNA polymerase; set-up: species or system Hepacivirus hominis
In short: (§1)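 Recombinant HCV genotype 1b NS5B truncated at residue 570, from strain Con1 or strain BK. RNA synthesis was run primer-independently on HCV genome-derived cIRES RNA template. Read-out was incorporation of radiolabeled UMP into acid-insoluble RNA product.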

[4] = Inhibition of HCV NS5B570n-BK RNA polymerase; set-up: species or system Hepacivirus hominis; in short: as §1

With `[N-]=[N+]=N[C@]1(COP(=O)(NCC(=O)OCc2ccccc2)Oc2ccccc2)O[C@@H](n2ccc(=O)[nH]c2=O)[C@@H](O)[C@H]1O` (some centres not stated) as the molecule, how does the EC50 ([1]; Hepatitis C virus) read?
Its EC50 is 1600 nM.

What about the CC50 [2] of the same molecule?
The CC50 was > 100 µM.

What does the source list for `CCOC(=O)CCNP(=O)(OC[C@@]1(N=[N+]=[N-])O[C@@H](n2ccc(=O)[nH]c2=O)[C@@H](O)[C@H]1O)Oc1ccccc1` (some centres not stated)?
EC50 ([1]; Hepatitis C virus): > 100000 nM; CC50 [2]: > 100 µM

With `[N-]=[N+]=N[C@]1(COP(=O)(O)OP(=O)(O)OP(=O)(O)O)O[C@@H](n2ccc(=O)[nH]c2=O)[C@@H](O)[C@H]1O` as the molecule, how does the IC50 [3] read?
Its IC50 is 220 nM.

And the IC50 [4]?
Its IC50 is 230 nM.

For `C[C@H](NP(=O)(OC[C@@]1(N=[N+]=[N-])O[C@@H](n2ccc(=O)[nH]c2=O)[C@@H](O)[C@H]1O)Oc1ccccc1)C(=O)OC(C)(C)C` (some centres not stated), which EC50 ([1]; Hepatitis C virus) is on record?
Its EC50 is 5100 nM.

And the CC50 [2]?
The CC50 was > 100 µM.

What does the source list for `CCC(C)OC(=O)[C@H](C)NP(=O)(OC[C@@]1(N=[N+]=[N-])O[C@@H](n2ccc(=O)[nH]c2=O)[C@@H](O)[C@H]1O)Oc1ccccc1` (some centres not stated)?
EC50 ([1]; Hepatitis C virus): 630 nM; CC50 [2]: > 100 µM

For `CC(C)(NP(=O)(OC[C@@]1(N=[N+]=[N-])O[C@@H](n2ccc(=O)[nH]c2=O)[C@@H](O)[C@H]1O)Oc1ccccc1)C(=O)OCc1ccccc1` (some centres not stated), which EC50 ([1]; Hepatitis C virus) is on record?
Its EC50 is 3400 nM.

What about the CC50 [2] of the same molecule?
The CC50 was > 100 µM.

Which results are given for `CCOC(=O)CN(C)P(=O)(OC[C@@]1(N=[N+]=[N-])O[C@@H](n2ccc(=O)[nH]c2=O)[C@@H](O)[C@H]1O)Oc1ccccc1` (some centres not stated)?
EC50 ([1]; Hepatitis C virus): > 100000 nM; CC50 [2]: > 100 µM

With `CC(C)OC(=O)[C@H](C)NP(=O)(OC[C@@]1(N=[N+]=[N-])O[C@@H](n2ccc(=O)[nH]c2=O)[C@@H](O)[C@H]1O)Oc1ccccc1` (some centres not stated) as the molecule, how does the EC50 ([1]; Hepatitis C virus) read?
The EC50 was 770 nM.

And the CC50 [2]?
The CC50 was > 100 µM.

For `CCOC(=O)[C@H](Cc1ccccc1)NP(=O)(OC[C@@]1(N=[N+]=[N-])O[C@@H](n2ccc(=O)[nH]c2=O)[C@@H](O)[C@H]1O)Oc1ccccc1` (some centres not stated), which EC50 ([1]; Hepatitis C virus) is on record?
Its EC50 is 1370 nM.

What about the CC50 [2] of the same molecule?
The CC50 was > 100 µM.

Which EC50 ([1]; Hepatitis C virus) does the source give for `CCOC(=O)[C@@H]1CCCN1P(=O)(OC[C@@]1(N=[N+]=[N-])O[C@@H](n2ccc(=O)[nH]c2=O)[C@@H](O)[C@H]1O)Oc1ccccc1` (some centres not stated) here?
The EC50 was 6000 nM.

And the CC50 [2]?
Its CC50 is > 100 µM.

What does the source list for `CCOC(=O)[C@H](CC(C)C)NP(=O)(OC[C@@]1(N=[N+]=[N-])O[C@@H](n2ccc(=O)[nH]c2=O)[C@@H](O)[C@H]1O)Oc1ccccc1` (some centres not stated)?
EC50 ([1]; Hepatitis C virus): 2300 nM; CC50 [2]: > 100 µM

What does the source list for `CCCCOC(=O)[C@H](C)NP(=O)(OC[C@@]1(N=[N+]=[N-])O[C@@H](n2ccc(=O)[nH]c2=O)[C@@H](O)[C@H]1O)Oc1ccccc1` (some centres not stated)?
EC50 ([1]; Hepatitis C virus): 1200 nM; CC50 [2]: > 100 µM

Which EC50 ([1]; Hepatitis C virus) does the source give for `CCOC(=O)C1(NP(=O)(OC[C@@]2(N=[N+]=[N-])O[C@@H](n3ccc(=O)[nH]c3=O)[C@@H](O)[C@H]2O)Oc2ccccc2)CCCC1` (some centres not stated) here?
The EC50 was > 100000 nM.

And the CC50 [2]?
Its CC50 is > 100 µM.

What does the source list for `[N-]=[N+]=N[C@]1(COP(=O)(NC2(C(=O)OCc3ccccc3)CCCC2)Oc2ccccc2)O[C@@H](n2ccc(=O)[nH]c2=O)[C@@H](O)[C@H]1O` (some centres not stated)?
EC50 ([1]; Hepatitis C virus): < 100000 nM; CC50 [2]: > 100 µM

With `C[C@@H](NP(=O)(OC[C@@]1(N=[N+]=[N-])O[C@@H](n2ccc(=O)[nH]c2=O)[C@@H](O)[C@H]1O)Oc1ccccc1)C(=O)OCc1ccccc1` (some centres not stated) as the molecule, how does the EC50 ([1]; Hepatitis C virus) read?
Its EC50 is 1200 nM.

And the CC50 [2]?
Its CC50 is > 100 µM.

For `[N-]=[N+]=N[C@]1(COP(=O)(N[C@@H](Cc2ccccc2)C(=O)OCc2ccccc2)Oc2ccccc2)O[C@@H](n2ccc(=O)[nH]c2=O)[C@@H](O)[C@H]1O` (some centres not stated), which EC50 ([1]; Hepatitis C virus) is on record?
The EC50 was < 100000 nM.

What about the CC50 [2] of the same molecule?
Its CC50 is > 100 µM.

With `COC(=O)[C@H](C)NP(=O)(OC[C@@]1(N=[N+]=[N-])O[C@@H](n2ccc(=O)[nH]c2=O)[C@@H](O)[C@H]1O)Oc1ccccc1` (some centres not stated) as the molecule, how does the EC50 ([1]; Hepatitis C virus) read?
The EC50 was 3100 nM.

And the CC50 [2]?
Its CC50 is > 100 µM.

Which EC50 ([1]; Hepatitis C virus) does the source give for `[N-]=[N+]=N[C@]1(CO)O[C@@H](n2ccc(=O)[nH]c2=O)[C@@H](O)[C@H]1O` here?
Its EC50 is > 100000 nM.

And the CC50 [2]?
The CC50 was > 100 µM.

Which EC50 ([1]; Hepatitis C virus) does the source give for `CCOC(=O)[C@H](CCSC)NP(=O)(OC[C@@]1(N=[N+]=[N-])O[C@@H](n2ccc(=O)[nH]c2=O)[C@@H](O)[C@H]1O)Oc1ccccc1` (some centres not stated) here?
Its EC50 is 14000 nM.

What about the CC50 [2] of the same molecule?
The CC50 was > 100 µM.

What does the source list for `[N-]=[N+]=N[C@]1(COP(=O)(O)OP(=O)(O)OP(=O)(O)O)O[C@@H](n2ccc(N)nc2=O)[C@@H](O)[C@H]1O`?
IC50 [3]: 320 nM; IC50 [4]: 290 nM

What does the source list for `CCOC(=O)[C@H](C)NP(=O)(OC[C@@]1(N=[N+]=[N-])O[C@@H](n2ccc(=O)[nH]c2=O)[C@@H](O)[C@H]1O)Oc1ccccc1` (some centres not stated)?
EC50 ([1]; Hepatitis C virus): 1300 nM; CC50 [2]: > 100 µM

With `CCOC(=O)C(C)(C)NP(=O)(OC[C@@]1(N=[N+]=[N-])O[C@@H](n2ccc(=O)[nH]c2=O)[C@@H](O)[C@H]1O)Oc1ccccc1` (some centres not stated) as the molecule, how does the EC50 ([1]; Hepatitis C virus) read?
The EC50 was 10300 nM.

What about the CC50 [2] of the same molecule?
The CC50 was > 100 µM.

Which results are given for `C[C@H](NP(=O)(OC[C@@]1(N=[N+]=[N-])O[C@@H](n2ccc(=O)[nH]c2=O)[C@@H](O)[C@H]1O)Oc1ccccc1)C(=O)OCc1ccccc1` (some centres not stated)?
EC50 ([1]; Hepatitis C virus): 610 nM; CC50 [2]: > 100 µM

For `CC(C)[C@H](NP(=O)(OC[C@@]1(N=[N+]=[N-])O[C@@H](n2ccc(=O)[nH]c2=O)[C@@H](O)[C@H]1O)Oc1ccccc1)C(=O)OCc1ccccc1` (some centres not stated), which EC50 ([1]; Hepatitis C virus) is on record?
Its EC50 is < 100000 nM.

What about the CC50 [2] of the same molecule?
Its CC50 is > 100 µM.

With `C[C@H](NP(=O)(OC[C@@]1(N=[N+]=[N-])O[C@@H](n2ccc(=O)[nH]c2=O)[C@@H](O)[C@H]1O)Oc1cccc2ccccc12)C(=O)OCc1ccccc1` (some centres not stated) [listing 1 of 3 here] as the molecule, how does the EC50 [1] read?
The EC50 was 220 nM.

With `C[C@H](NP(=O)(OC[C@@]1(N=[N+]=[N-])O[C@@H](n2ccc(=O)[nH]c2=O)[C@@H](O)[C@H]1O)Oc1cccc2ccccc12)C(=O)OCc1ccccc1` (some centres not stated) [listing 2 of 3 here] as the molecule, how does the EC50 [1] read?
The EC50 was 390 nM.

With `C[C@H](NP(=O)(OC[C@@]1(N=[N+]=[N-])O[C@@H](n2ccc(=O)[nH]c2=O)[C@@H](O)[C@H]1O)Oc1cccc2ccccc12)C(=O)OCc1ccccc1` (some centres not stated) [listing 3 of 3 here] as the molecule, how does the EC50 ([1]; Hepatitis C virus) read?
The EC50 was 430 nM.

And the CC50 [2]?
Its CC50 is > 100 µM.
